Key:
[1] = tested on: SARS-CoV-2 virus; format: cell-based; conditions: read-out: IC50 of inhibition of SARS-CoV-2 viral replication
[2] = biological target: T1, SARS-CoV-2 Mpro (Severe acute respiratory syndrome coronavirus 2, UniProt P0DTD1); assay: biochemical; conditions: read-out: %Inhibition @0.3 μM
[3] = biological target: T1, SARS-CoV-2 Mpro; format: binding
[4] = tested on: HPAepiC cells; assay: ROS-induced cell death; format: cell-based; conditions: 50 μM H2O2 in HPAepiC cells; 10 μM ebselen/EBs, NAC 10 mM, 24 h
Outline: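 HPAepiC cells were exposed to 50 μM H₂O₂ for 1 h, then washed three times with fresh medium. Medium with 10 μM test compound or 10 mM NAC was added for 24 h before cell death was assessed.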

[5] = biological target: T1, SARS-CoV-2 Mpro; assay: HPLC assay for inhibition of Mpro; format: biochemical; conditions: 0.3 μM compound, Mpro 0.2 μM; about 70% hydrolysis with Mpro alone
[6] = tested on: intracellular reactive oxygen species (ROS) in HPAepiC cells; assay: Intracellular ROS measurement with DCFH-DA after H2O2; format: cell-based; conditions: 50 μM H2O2 in HPAepiC cells; 10 μM ebselen/EBs, NAC 10 mM
Outline: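 HPAepiC cells were cultured 24 h in 35-mm dishes, exposed to 50 μM H₂O₂ for 1 h and washed three times. They were then given 10 μM test compound for 24 h, with 10 mM NAC as positive control. Cells were loaded with 10 μM DCFH-DA for 30 min at 37 °C in the dark, washed with PBS and imaged confocally (Ex 488 nm, Em 520–570 nm). Relative fluorescence intensity was scored.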

SMILES: O=c1c2ccccc2[se]n1-c1ccccc1 [Ebselen]
- IC50 [1]: 24.6 µM
- inhibition at 0.3 µM [2]: 61.2 ± 0.76%
- covalent binding to Mpro (peptide modified) [3]: identified to bind to ebselen
- ROS induced cell death [4]: dramatically decreased
- substrate hydrolysis [5]: 30%
- intracellular ROS level (DCFH-DA fluorescence) [6]: dramatically decreased

SMILES: CC(=O)N[C@@H](CS)C(=O)O [NAC, N-Acetyl-L-cysteine]
- ROS induced cell death [4]: reversed the cytotoxicity induced by ROS
- intracellular ROS level (DCFH-DA fluorescence) [6]: scavenged the intracellular ROS

Reference: PMC8556866 (Bioorganic Chemistry, 2021)
